The subject of data set [1] is Mus musculus. Kind of data set: Anticonvulsant activity in CF1 mouse assessed as protection against subcutaneous metrazole-induced seizures at 300 mg/kg, ip after 0.5 hrs. Format: functional, organism-based. Set-up: dose 300 mg/kg.
The test system of data set [2] is Mus musculus. The data set can be described thus: Anticonvulsant activity in CF1 mouse assessed as protection against maximal electroshock-induced seizures at 30 mg/kg, ip after 4 hrs. In kind it is functional, organism-based. Set-up: dose 30 mg/kg. The method in brief:
(§1)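 Male CF-1 albino mice (18–25 g), dosed i.p. at 30, 100 or 300 mg/kg in 0.5% methyl cellulose/water or PEG 200 (0.01 ml/g); tested at intervals after dosing; protection = abolition of hind limb tonic extensor component of MES seizure; scored as protected/tested.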
(In the maximal electroshock model the usual endpoint is tonic extension of the hind limbs.)

Data set [3] concerns Mus musculus. Kind of data set: Neurotoxicity in CF1 mouse at 300 mg/kg, ip after 4 hrs by rotarod test. More on the design: dose 300 mg/kg, route intraperitoneal. In kind it is toxicity, organism-based. The following applies: in vivo. In a few lines:
(§2)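 Rotorod neurotoxicity in male CF-1 mice (18–25 g) after i.p. compound in 0.5% methyl cellulose/water or PEG 200 at 30, 100 or 300 mg/kg; reported as number showing toxicity/number tested.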

In data set [4] the test system is Mus musculus. The data set can be described thus: Neurotoxicity in CF1 mouse at 300 mg/kg, ip after 0.5 hrs by rotarod test. In kind it is toxicity, organism-based. Set-up: dose 300 mg/kg, route intraperitoneal. The following applies: in vivo. In a few lines: as §2
A general note: The rotarod test checks motor coordination on a turning rod.

In data set [5] the test system is Mus musculus. Kind of data set: Anticonvulsant activity in CF1 mouse assessed as protection against 6 Hz electric shock-induced seizures at 100 mg/kg, ip after 0.25 hrs. Format: functional, organism-based. More on the design: dose 100 mg/kg. The method in brief:
(§3)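 Male CF-1 albino mice (18–25 g), compound suspended in 0.5% methyl cellulose/water or PEG 200, given i.p.; four mice per time point (0.25, 0.5, 1.0, 2.0, 4 h) challenged via corneal electrodes at 6 Hz, 32 mA for 3 s, current eliciting psychomotor seizure in 97% of animals; reported as protected/tested.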

The subject of data set [6] is Mus musculus. Kind of data set: Anticonvulsant activity in CF1 mouse assessed as protection against 6 Hz electric shock-induced seizures at 100 mg/kg, ip after 1 hr. More on the design: dose 100 mg/kg. Format: functional, organism-based. The method in brief: as §3
The test system of data set [7] is Mus musculus. The data set can be described thus: Anticonvulsant activity in CF1 mouse assessed as protection against maximal electroshock-induced seizures at 300 mg/kg, ip after 0.5 hrs. In kind it is functional, organism-based. More on the design: dose 300 mg/kg. In a few lines:
as §1

For data set [8], the system named is Mus musculus. Kind of data set: Anticonvulsant activity in CF1 mouse assessed as protection against subcutaneous metrazole-induced seizures at 30 mg/kg, ip after 0.5 hrs. More on the design: dose 30 mg/kg. In kind it is functional, organism-based.
Data set [9] relates to Mus musculus. The data set can be described thus: Neurotoxicity in CF1 mouse at 100 mg/kg, ip after 4 hrs by rotarod test. In kind it is toxicity, organism-based. More on the design: dose 100 mg/kg, route intraperitoneal. The conditions noted are these: in vivo. In a few lines:
as §2

The subject of data set [10] is Mus musculus. Kind of data set: Anticonvulsant activity in CF1 mouse assessed as protection against maximal electroshock-induced seizures at 30 mg/kg, ip after 0.5 hrs. Format: functional, organism-based. Set-up: dose 30 mg/kg. The method in brief: as §1
Data set [11] deals with Mus musculus. Kind of data set: Anticonvulsant activity in CF1 mouse assessed as protection against maximal electroshock-induced seizures at 300 mg/kg, ip after 4 hrs. In kind it is functional, organism-based. More on the design: dose 300 mg/kg. In a few lines: as §1
Data set [12] relates to Mus musculus. The data set can be described thus: Anticonvulsant activity in CF1 mouse assessed as protection against 6 Hz electric shock-induced seizures at 100 mg/kg, ip after 2 hrs. Set-up: dose 100 mg/kg. Format: functional, organism-based. The method in brief: as §3
Data set [13] relates to Mus musculus. The data set can be described thus: Anticonvulsant activity in CF1 mouse assessed as protection against subcutaneous metrazole-induced seizures at 100 mg/kg, ip after 4 hrs. In kind it is functional, organism-based. More on the design: dose 100 mg/kg.
In data set [14] the test system is Mus musculus. Kind of data set: Anticonvulsant activity in CF1 mouse assessed as protection against subcutaneous metrazole-induced seizures at 300 mg/kg, ip after 4 hrs. In kind it is functional, organism-based. More on the design: dose 300 mg/kg.
The test system of data set [15] is Mus musculus. The data set can be described thus: Neurotoxicity in CF1 mouse at 30 mg/kg, ip after 4 hrs by rotarod test. The conditions noted are these: in vivo. Set-up: dose 30 mg/kg, route intraperitoneal. Format: toxicity, organism-based. In a few lines: as §2
Data set [16] has as its system Mus musculus. Kind of data set: Anticonvulsant activity in CF1 mouse assessed as protection against maximal electroshock-induced seizures at 100 mg/kg, ip after 0.5 hrs. In kind it is functional, organism-based. More on the design: dose 100 mg/kg. The method in brief:
as §1

Data set [17] has as its system Mus musculus. The data set can be described thus: Anticonvulsant activity in CF1 mouse assessed as protection against 6 Hz electric shock-induced seizures at 100 mg/kg, ip after 0.5 hrs. Format: functional, organism-based. Set-up: dose 100 mg/kg. In a few lines: as §3
The subject of data set [18] is Mus musculus. The data set can be described thus: Anticonvulsant activity in CF1 mouse assessed as protection against subcutaneous metrazole-induced seizures at 100 mg/kg, ip after 0.5 hrs. In kind it is functional, organism-based. Set-up: dose 100 mg/kg.
Data set [19] has as its system Mus musculus. Kind of data set: Anticonvulsant activity in CF1 mouse assessed as protection against maximal electroshock-induced seizures at 100 mg/kg, ip after 4 hrs. In kind it is functional, organism-based. Set-up: dose 100 mg/kg. In a few lines:
as §1

Data set [20] has as its system Mus musculus. Kind of data set: Anticonvulsant activity in CF1 mouse assessed as protection against subcutaneous metrazole-induced seizures at 30 mg/kg, ip after 4 hrs. In kind it is functional, organism-based. Set-up: dose 30 mg/kg.
Data set [21] has as its system Mus musculus. The data set can be described thus: Neurotoxicity in CF1 mouse at 100 mg/kg, ip after 0.5 hrs by rotarod test. The following applies: in vivo. Set-up: dose 100 mg/kg, route intraperitoneal. Format: toxicity, organism-based. The method in brief: as §2
For data set [22], the system named is Mus musculus. Kind of data set: Anticonvulsant activity in CF1 mouse assessed as protection against 6 Hz electric shock-induced seizures at 100 mg/kg, ip after 4 hrs. Format: functional, organism-based. Set-up: dose 100 mg/kg. The method in brief: as §3
Data set [23] deals with Mus musculus. Kind of data set: Neurotoxicity in CF1 mouse at 30 mg/kg, ip after 0.5 hrs by rotarod test. The following applies: in vivo. Format: toxicity, organism-based. More on the design: dose 30 mg/kg, route intraperitoneal. In a few lines: as §2

The source made the active and inactive calls. The calls are words filed in the database; no cut-off is given here.

As for `CCCOc1c(C(=O)N/N=C(\c2ccccc2)c2ccc(Br)s2)sc(C(=O)N/N=C(\c2ccccc2)c2ccc(Br)s2)c1OCCC`, the result in data set [1], in data set [2], in data set [5], in [6], in [7] and in data set [8] was inactive. Also, the outcome in data set [10], in data set [11], in data set [12], in [13], in [14] and in data set [16] was inactive. For the same compound, the result in data set [17], in data set [18], in [19], in data set [20] and in [22] was inactive. Moreover, the Activity entry is listed as “Non-toxic” in [3]; “Toxic” in data set [4]; “Toxic” in data set [9]; “Non-toxic” in data set [15]; “Toxic” in data set [21]; “Non-toxic” in data set [23].

In the case of `CCCOc1c(C(=O)NN=C(c2ccccc2)c2ccccc2)sc(C(=O)NN=C(c2ccccc2)c2ccccc2)c1OCCC`, the result in data set [1], in data set [2], in data set [5], in [6], in [7] and in data set [8] was inactive. For the same compound, the outcome in data set [10], in data set [11], in [12], in [13], in data set [14] and in data set [16] was inactive. In addition, the result in data set [17], in data set [18], in [19], in [20] and in [22] was inactive. Also, the Activity entry in data set [3], in data set [4], in [9], in [15] and in data set [23] was “Non-toxic” in each case.
